# CHO parental Ca – ATP-evoked calcium signal inhibitors, parental CHO, primary screen, counter-screen for OX1R antagonist project, cell-based, fluorescence, Fluo-8 calcium dye | parental CHO-K1, ATP-induced calcium, Fluo-8 fluorescence | 330,000 compounds, 0.63% hits | inhibition, % at 5.6 µM;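 active means inhibition above that plate's mean sample inhibition plus 3 SD, cut at about 26% in these data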;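 further: 0% = ATP-challenged DMSO wells and 100% = DMSO wells without ATP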
#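 Test system: untransfected parental CHO cell line; also added: ATP stimulus; dosing: 5.6 µM, single dose; signal: calcium-sensitive Fluo-8 fluorescence; measure: percent inhibition of ATP-evoked calcium rise, normalized to controls; benchmarks: low control ATP plus DMSO, high control DMSO only; replication: one well per compound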
# OX1R antag-1 – OX1R (HCRTR1) antagonists, primary screen, fluorescence, CHO/OX1R cells, Fluo-8 calcium, orexin A | Orexin/Hypocretin receptor type 1 (Homo sapiens), O43613 | Fluo-8 calcium fluorescence | inhibition, % at 5 µM | 330,000 compounds, 0.43% hits;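 active means inhibition above its plate's threshold, mean inhibition of all tested compounds on the plate plus 3 SD, cut at about 37% in these data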;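 further: 0% = orexin A challenge wells and 100% = SB-334867-A antagonist wells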
# Target sequence (O43613 whole entry, looked up): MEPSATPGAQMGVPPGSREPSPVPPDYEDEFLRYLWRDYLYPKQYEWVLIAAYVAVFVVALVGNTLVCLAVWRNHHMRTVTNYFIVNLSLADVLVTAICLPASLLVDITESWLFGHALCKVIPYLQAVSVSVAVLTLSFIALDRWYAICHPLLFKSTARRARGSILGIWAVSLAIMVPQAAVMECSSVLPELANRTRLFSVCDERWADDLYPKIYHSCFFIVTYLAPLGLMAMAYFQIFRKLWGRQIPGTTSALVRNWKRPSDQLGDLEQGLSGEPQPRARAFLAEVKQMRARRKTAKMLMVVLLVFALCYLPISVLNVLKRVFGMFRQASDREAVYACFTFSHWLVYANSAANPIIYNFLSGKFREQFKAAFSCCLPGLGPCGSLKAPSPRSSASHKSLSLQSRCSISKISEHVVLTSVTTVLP
# TAAR1 ag – human TAAR1 agonists, primary screen, Fluo-8 calcium fluorescence, CHO RD-HGA16 cells; vehicle wells 0%, saturating PEA agonist 100%; AID 624467, 2012; activation, % at 3 µM; 360,000 compounds, 0.99% hits;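 active means activation above the mean activation of all test compounds in the run plus 3 SD, cut at about 38% in these data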
# Target sequence (Q96RJ0 whole entry, looked up): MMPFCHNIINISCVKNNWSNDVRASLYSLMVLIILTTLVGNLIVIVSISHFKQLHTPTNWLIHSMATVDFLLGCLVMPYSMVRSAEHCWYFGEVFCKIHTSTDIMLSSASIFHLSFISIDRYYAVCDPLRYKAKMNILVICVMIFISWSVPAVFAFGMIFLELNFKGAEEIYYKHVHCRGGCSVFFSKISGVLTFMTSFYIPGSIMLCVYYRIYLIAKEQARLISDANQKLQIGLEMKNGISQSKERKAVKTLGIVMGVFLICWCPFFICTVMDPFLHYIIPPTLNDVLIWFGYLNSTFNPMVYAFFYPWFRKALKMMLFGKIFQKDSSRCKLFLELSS
#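 Test system: RD-HGA16 (CHO) cells co-expressing Gα16 and hTAAR1 | Doses: Single dose, 3 µM | Schedule: 17-24 h seeding, 75 min 37 °C dye, 30 min RT | Evaluation: % activation from peak over basal fluorescence ratio, DMSO-to-PEA scaled | Technique: Kinetic Fluo-8 calcium fluorescence | Benchmarks: Low control DMSO, high control PEA (EC100)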
# OX1R antag-2 – antagonists of human orexin 1 receptor (OX1R) | Orexin/Hypocretin receptor type 1 (Homo sapiens), O43613 | OX1R-expressing cells, FRET antagonist read-out | inhibition, % at 6.6 µM | 330,000 compounds, 1.8% hits | AID 485270, 2010; in the data active means inhibition mostly above about 38%, no sharp cut-off; inactive means mostly below about 40%;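 further: 0% = agonist challenge alone and 100% = reference antagonist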
# TAAR1 antagonist – human TAAR1 antagonists, primary screen, Fluo-8 calcium fluorescence, CHO RD-HGA16 cells; Trace amine-associated receptor 1 (Homo sapiens), Q96RJ0; antagonist; inhibition, % at 3 µM; 360,000 compounds, 1.5% hits;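 active means inhibition above a per-plate cutoff, the mean inhibition of test compounds on that plate plus 3 SD, cut at about 49% in these data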;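 further: 0% = DMSO plus EC80 beta-PEA response and 100% = DMSO alone without agonist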
#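 Assay system: CHO-derived RD-HGA16 cells stably expressing human TAAR1 plus Gα16. Timing: 140 s kinetic read after compound, 140 s after agonist. Technique: kinetic Fluo-8 calcium fluorescence measurement. Measure: % inhibition of agonist calcium response.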
# OX1R Fluo8 conf – OX1R (HCRTR1) antagonists, confirmation, fluorescence, CHO/OX1R cells, Fluo-8 calcium, orexin A | shares compounds with OX1R antag-1 | orexin A calcium Fluo-8 fluorescence | inhibition, % at 5 µM | 1,100 compounds, 38% hits | AID 492963, 2010; in the data active means inhibition above about 29%;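 further: 0% = agonist challenge alone and 100% = reference antagonist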
# CHO Ca triplic – ATP-evoked calcium inhibition in parental CHO, counter-screen for OX1R antagonist project, cell-based, fluorescence, CHO-K1, triplicate; AID 492965, 2010; inhibition, % at 5.6 µM; 1,100 compounds, 9.3% hits; ATP-induced calcium, Fluo-8 fluorescence; shares compounds with OX1R antag-1;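 active means inhibition above a per-plate limit, the mean inhibition of that plate's test compounds plus 3 SD, cut at about 25% in these data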;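 further: 0% = ATP challenge with DMSO and 100% = DMSO without ATP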
# Starred values were filed as active, the others as inactive; · = no result shown. Sampled rows, rich in hits. Any-hit rate of the full collection: about 3.9%.
SMILES,CHO parental Ca,OX1R antag-1,TAAR1 ag,OX1R antag-2,TAAR1 antagonist,OX1R Fluo8 conf,CHO Ca triplic
Cc1ccc(NC(=O)COC(=O)c2cccc(C)c2[N+](=O)[O-])cc1S(=O)(=O)N1CCCCC1,21.4,44.0*,5.7,4.1,32.3,14.1,9.2
CC(C)CN(C(=O)COC(=O)CCN1C(=O)c2ccccc2C1=O)C1CCS(=O)(=O)C1 (stereo not given),-13.8,7.8,0.1,18.1,3.4,·,·
NC(=O)c1cc[n+](Cc2ccc([N+](=O)[O-])cc2)cc1,3.5,10.5,2.2,52.2,13.3,·,·
Cc1cc(Cl)ccc1NC(=S)NCc1ccc(Cl)cc1,10.8,28.1,16.5,40.1,29.2,-4.5,4.5
COc1ccc(OC)c(NC(=O)Nc2nnc(COCCO)s2)c1,·,·,0.1,·,10.1,·,·
CCOC(=O)[C@H]1[C@H]2COc3ccc(Br)cc3[C@@H]2N2C(=O)CN(Cc3ccc(F)cc3)C(=O)[C@@]12C,-17.1,-50.5,11.0,0.3,22.1,·,·
O=C(O/N=C1\CCS(=O)(=O)c2sccc21)c1c(F)cccc1F,-16.8,43.6*,1.6,13.2,11.6,16.7,8.9
O=C(CSc1nnc(CNC(=O)c2ccco2)o1)Nc1cccc(F)c1,9.9,-12.8,1.2,11.3,-5.5,·,·
CC1CCCN(C(=O)c2ccc([N+](=O)[O-])o2)C1 (stereo not given),-8.7,-10.0,0.9,57.6,-16.8,·,·
Cc1oc(-c2cccc3ccccc23)nc1CN1CCN(c2ncnc3ccccc23)CC1,12.4,34.2,11.2,29.7,57.5*,19.5,-10.3
O=C(OCc1cn([C@H]2C[C@H](c3ccccc3)N(Cc3cccs3)C[C@@H]2O)nn1)c1ccccc1,·,·,3.9,·,23.8,·,·
COc1cccc(-c2sc3ccc(OC)cc3c2-c2ccc(OCCN(C)C)cc2)c1,22.6,59.4*,37.2,7.1,51.0*,37.0*,4.0
Cc1noc(C)c1C(=O)OCC(=O)c1cc(C)n(Cc2ccccc2Cl)c1C,23.1,49.4*,13.7,23.9,28.7,9.1,12.9
CC(=O)c1ccc(S(=O)(=O)N2CCN(c3ccnc4cc(Cl)ccc34)CC2)cc1,·,·,2.6,·,47.2,·,·
C[C@H](CO)N1C[C@H](C)[C@@H](CN(C)S(=O)(=O)c2ccccc2C#N)OCc2cn(nn2)CCCC1=O,·,·,1.2,·,-11.8,·,·
CN(C)CCCN(C(=O)c1ccc(S(=O)(=O)N(C)C)cc1)c1nc2ccc(F)cc2s1,-4.3,-6.9,6.2,3.4,-10.4,·,·
CC(=O)Nc1ccc(S(=O)(=O)NCC2CCN(C(=O)C(=O)c3cccs3)CC2)cc1,·,·,3.7,·,-7.0,·,·
CCOc1ccc2nc(SCCNS(=O)(=O)c3ccccc3)sc2c1,9.5,50.5*,7.4,25.6,60.1*,-4.1,0.2
COCCCNC(=O)C[C@H]1C[C@@]2(C(=O)OC)C(=C[C@H](COCc3ccccc3)O[C@@H]2C)N(Cc2ccc3c(c2)OCO3)C1=O,·,·,0.2,·,-18.7,·,·
Nc1nnc(SCc2nc3scc(-c4ccccc4)c3c(=O)[nH]2)s1,7.8,26.5,13.9,11.1,-5.4,10.0,22.2
COC(=O)[C@H](CC(C)C)N(Cc1ccccc1)S(=O)(=O)N(Cc1ccccc1)[C@@H](CC(C)C)C(=O)OC,14.8,16.6,1.5,8.3,2.9,·,·
O=C(Nc1csc([N+](=O)[O-])c1)Nc1ccccc1Cl,3.4,35.4,9.8,44.5,23.4,1.2,41.9*
Cc1ccc(NC(=O)C2=C(c3ccccc3)S(=O)(=O)CCS2(=O)=O)cc1,21.5,35.1,6.3,24.5,17.8,42.9*,22.2
COc1ccc(CNC(=O)COC(=O)[C@H](Cc2c[nH]c3ccccc23)NC(=O)c2cccs2)cc1,12.0,48.8*,4.1,13.3,6.8,59.6*,10.4
Cc1cc(-c2nnc3n2N=C(c2ccc(-c4ccccc4)cc2)CS3)n[nH]1,17.3,56.7*,45.0*,4.2,36.1,7.5,-4.2
SMILES,CHO parental Ca,OX1R antag-1,TAAR1 ag,OX1R antag-2,TAAR1 antagonist,OX1R Fluo8 conf,CHO Ca triplic
CC(=O)Nc1ccc(/C(C)=N/Nc2nc(Nc3cccc4ccccc34)nc(N3CCOCC3)n2)cc1,11.2,40.2*,49.6*,23.8,52.1*,1.1,-6.1
COc1ccccc1S(=O)(=O)N[C@@H]1CC[C@@H](CCn2cc(C3CC3)nn2)O[C@@H]1CO,·,·,0.1,·,-26.0,·,·
Cc1nn(-c2ccccc2)c(N2CCCC2)c1/C=N/NC(=O)c1cc(-c2ccccc2)nc2ccccc12,-44.3,-48.4,5.6,2.5,38.5,·,·
COc1ccc(C(=O)Oc2ccc[nH]c2=O)cc1,4.8,-12.1,6.5,11.1,3.5,·,·
Cc1ccccc1CN1[C@@H](C)[C@H](c2ccccc2)Oc2cccc(N3CCCC3)c2S1(=O)=O,·,·,1.4,·,-40.0,·,·
CCc1noc(C)c1C(=O)Oc1ccc(N(C)S(=O)(=O)c2ccc(C)cc2)cc1,7.6,54.6*,·,9.2,·,5.1,5.2
Cc1ccc(O)c(N=CC2=C(O)c3ccccc3C2=O)c1,-33.8,-9.1,9.9,64.5,8.4,·,·
Cc1nnc(NC(=O)CSc2nnc(CNC(=O)c3ccccc3F)n2C(C)C)s1,·,·,1.2,·,5.0,·,·
COc1ccc(/C=N/Nc2nnc(C)n2N)cc1OC,-3.3,10.5,2.2,60.4,-19.0,·,·
O=C(COC(=O)C1CCCCC1)Nc1ccc(S(=O)(=O)N2CCOCC2)cc1,5.5,-7.0,1.3,8.0,0.7,·,·
CN1OC[C@@H]2CN[C@H](c3ccc(N4CCCCC4)cc3)C[C@@H]21,·,·,0.7,·,-13.6,·,·
O=C(Nc1cccc(C(F)(F)F)c1)Nc1ccc2nc([C@@H]3O[C@H](CO)[C@@H](O)[C@H](O)[C@H]3O)[nH]c2c1,·,·,0.6,·,-16.2,·,·
COc1ccc(CNC(=O)Cc2nn(C)c(=O)c3ccccc23)cc1,15.0,30.2,12.6,35.4,3.1,16.8,32.6*
CC(C)OC(=O)CSc1nc2c(c(C3CC=CCC3)c1C#N)CCC2 (stereo not given),6.1,53.7*,3.3,18.4,21.1,-10.7,-3.5
COc1cccc(NC(=O)C2CCN(S(=O)(=O)c3ccccc3)CC2)c1,-6.6,-14.9,8.2,27.7,-14.1,·,·
NC(=O)c1nsc(C(=O)N(c2ccc3c(c2)OCCO3)C(C(=O)NCC2CCCO2)c2ccc(F)cc2)c1N (stereo not given),-27.2,-34.1,-0.6,-9.9,10.9,·,·
C[C@H]1CN(S(=O)(=O)C(C)(C)C)[C@@H](CCO)/C1=C\CCO,·,·,1.6,·,-10.7,·,·

# Screens as filed in PubChem.
